Laboratory results from ChEMBL document CHEMBL1926569, “Novel (E)-1-(4-methyl-2-(alkylamino)thiazol-5-yl)-3-arylprop-2-en-1-ones as potent antimicrobial agents” (2011).
In brackets after ≈: the same amount, converted by molar mass.

Columns and labels:
[1] = test system: Staphylococcus aureus; assay: Antibacterial activity against Staphylococcus aureus ATCC 6538 after 24 hrs by microdilution method; type: functional; settings: ATCC 6538, 24 h
How it was run: (§1)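 Broth microdilution in 96-well plates. Bacterial suspensions were adjusted in sterile saline to 1.0 × 10⁵ CFU/ml, prepared daily and kept at 4 °C. Compound was added to LB broth with 1.0 × 10⁴ CFU per well and shaken at 160 rpm for 24 h at […] (so in the source). MIC is the lowest concentration with no visible growth under a binocular microscope. OD655 was also read. Duplicate, repeated three times.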

[2] = test system: Bacillus cereus; assay: Antibacterial activity against clinical isolate of Bacillus cereus after 24 hrs by microdilution method; type: functional; how it was run: as §1
[3] = test system: Micrococcus flavus; assay: Antibacterial activity against Micrococcus flavus ATCC 10240 after 24 hrs by microdilution method; type: functional; settings: ATCC 10240, 24 h; how it was run: as §1
[4] = test system: Listeria monocytogenes; assay: Antibacterial activity against Listeria monocytogenes NCTC 7973 after 24 hrs by microdilution method; type: functional; settings: NCTC 7973, 24 h; how it was run: as §1
[5] = test system: Pseudomonas aeruginosa; assay: Antibacterial activity against Pseudomonas aeruginosa ATCC 27853 after 24 hrs by microdilution method; type: functional; settings: ATCC 27853, 24 h; how it was run: as §1
[6] = test system: Salmonella typhimurium; assay: Antibacterial activity against Salmonella Typhimurium ATCC 13311 after 24 hrs by microdilution method; type: functional, Salmonella enterica subsp. enterica serovar Typhimurium; settings: Salmonella enterica, ATCC 13311, 24 h; how it was run: as §1
[7] = test system: Escherichia coli; assay: Antibacterial activity against Escherichia coli ATCC 35210 after 24 hrs by microdilution method; type: functional; settings: ATCC 35210, 24 h; how it was run: as §1
[8] = test system: Enterococcus faecalis; assay: Antibacterial activity against Enterococcus faecalis isolated from human after 24 hrs by microdilution method; type: functional; how it was run: as §1
[9] = test system: Staphylococcus aureus; assay: Antibacterial activity against Staphylococcus aureus ATCC 6538 incubated for 24 hrs followed by serial sub-cultivation for 24 hrs by microdilution method; type: functional; settings: ATCC 6538, 24 h
How it was run: (§2)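 MBC: after the 24 h LB broth microdilution (1.0 × 10⁴ CFU per well, 160 rpm), wells were serially sub-cultured into fresh broth plates and incubated a further 24 h. MBC is the lowest concentration with no visible growth, taken as 99.5% killing of the original inoculum. Duplicate, repeated three times.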

[10] = test system: Bacillus cereus; assay: Antibacterial activity against clinical isolate of Bacillus cereus incubated for 24 hrs followed by serial sub-cultivation for 24 hrs by microdilution; type: functional; how it was run: as §2
[11] = test system: Micrococcus flavus; assay: Antibacterial activity against Micrococcus flavus ATCC 10240 incubated for 24 hrs followed by serial sub-cultivation for 24 hrs by microdilution; type: functional; settings: ATCC 10240, 24 h; how it was run: as §2
[12] = test system: Listeria monocytogenes; assay: Antibacterial activity against Listeria monocytogenes NCTC 7973 incubated for 24 hrs followed by serial sub-cultivation for 24 hrs by microdilution; type: functional; settings: NCTC 7973, 24 h; how it was run: as §2
[13] = test system: Pseudomonas aeruginosa; assay: Antibacterial activity against Pseudomonas aeruginosa ATCC 27853 incubated for 24 hrs followed by serial sub-cultivation for 24 hrs by microdilution; type: functional; settings: ATCC 27853, 24 h; how it was run: as §2
[14] = test system: Salmonella typhimurium; assay: Antibacterial activity against Salmonella Typhimurium ATCC 13311 incubated for 24 hrs followed by serial sub-cultivation for 24 hrs by microdilution; type: functional, Salmonella enterica subsp. enterica serovar Typhimurium; settings: Salmonella enterica, ATCC 13311, 24 h; how it was run: as §2
[15] = test system: Escherichia coli; assay: Antibacterial activity against Escherichia coli ATCC 35210 incubated for 24 hrs followed by serial sub-cultivation for 24 hrs by microdilution; type: functional; settings: ATCC 35210, 24 h; how it was run: as §2
[16] = test system: Enterococcus faecalis; assay: Antibacterial activity against Enterococcus faecalis isolated from human incubated for 24 hrs followed by serial sub-cultivation for 24 hrs by microdilution; type: functional; how it was run: as §2
[17] = test system: Aspergillus ochraceus; assay: Antifungal activity against Aspergillus ochraceus ATCC 12066 after 72 hrs by serial dilution technique; type: functional; settings: ATCC 12066, 72 h
How it was run: (§3)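 Modified microdilution in 96-well plates. Fungi were kept on malt agar at 4 °C. Spores were washed off in sterile 0.85% saline with 0.1% Tween 80. Compounds were dissolved at 1 mg/ml in 5% DMSO with 0.1% Tween 80 and added to malt broth with inoculum. Plates were shaken at 160 rpm for 72 h at 28 °C. Duplicate, repeated three times.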

[18] = test system: Aspergillus niger; assay: Antifungal activity against Aspergillus niger ATCC 6275 after 72 hrs by serial dilution technique; type: functional; settings: ATCC 6275, 72 h; how it was run: as §3
[19] = test system: Aspergillus flavus; assay: Antifungal activity against Aspergillus flavus ATCC 9643 after 72 hrs by serial dilution technique; type: functional; settings: ATCC 9643, 72 h; how it was run: as §3
[20] = test system: Talaromyces funiculosus; assay: Antifungal activity against Penicillium funiculosum ATCC 36839 after 72 hrs by serial dilution technique; type: functional; settings: ATCC 36839, 72 h; how it was run: as §3
[21] = test system: Penicillium ochrochloron; assay: Antifungal activity against Penicillium ochrochloron ATCC 9112 after 72 hrs by serial dilution technique; type: functional; settings: ATCC 9112, 72 h; how it was run: as §3
[22] = test system: Trichoderma viride; assay: Antifungal activity against Trichoderma viride IAM 5061 after 72 hrs by serial dilution technique; type: functional; settings: IAM 5061, 72 h; how it was run: as §3
[23] = test system: Candida albicans; assay: Antifungal activity against Candida albicans isolated from human after 72 hrs by serial dilution technique; type: functional; how it was run: as §3
[24] = test system: Aspergillus ochraceus; assay: Antifungal activity against Aspergillus ochraceus ATCC 12066 incubated for 72 hrs followed by serial sub-cultivation for 72 hrs by serial dilution technique; type: functional; settings: ATCC 12066, 72 h
How it was run: (§4)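 MFC: material from 72 h malt broth microdilution wells was serially sub-cultured into fresh broth plates and incubated a further 72 h at 28 °C. Fungicidal concentration is taken from growth after sub-culture. Duplicate, repeated three times.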

[25] = test system: Aspergillus fumigatus; assay: Antifungal activity against Aspergillus fumigatus isolated from human incubated for 72 hrs followed by serial sub-cultivation for 72 hrs by serial dilution technique; type: functional; how it was run: as §4
[26] = test system: Aspergillus niger; assay: Antifungal activity against Aspergillus niger ATCC 6275 incubated for 72 hrs followed by serial sub-cultivation for 72 hrs by serial dilution technique; type: functional; settings: ATCC 6275, 72 h; how it was run: as §4
[27] = test system: Aspergillus flavus; assay: Antifungal activity against Aspergillus flavus ATCC 9643 incubated for 72 hrs followed by serial sub-cultivation for 72 hrs by serial dilution technique; type: functional; settings: ATCC 9643, 72 h; how it was run: as §4
[28] = test system: Talaromyces funiculosus; assay: Antifungal activity against Penicillium funiculosum ATCC 36839 incubated for 72 hrs followed by serial sub-cultivation for 72 hrs by serial dilution technique; type: functional; settings: ATCC 36839, 72 h; how it was run: as §4
[29] = test system: Penicillium ochrochloron; assay: Antifungal activity against Penicillium ochrochloron ATCC 9112 incubated for 72 hrs followed by serial sub-cultivation for 72 hrs by serial dilution technique; type: functional; settings: ATCC 9112, 72 h; how it was run: as §4
[30] = test system: Trichoderma viride; assay: Antifungal activity against Trichoderma viride IAM 5061 incubated for 72 hrs followed by serial sub-cultivation for 72 hrs by serial dilution technique; type: functional; settings: IAM 5061, 72 h; how it was run: as §4
[31] = test system: Candida albicans; assay: Antifungal activity against Candida albicans isolated from human incubated for 72 hrs followed by serial sub-cultivation for 72 hrs by serial dilution technique; type: functional; how it was run: as §4
[32] = test system: Pseudomonas aeruginosa; assay: Ratio of ampicillin MIC to compound MIC for Pseudomonas aeruginosa ATCC 27853; type: functional
[33] = test system: Aspergillus ochraceus; assay: Ratio of bifonazole to compound for Aspergillus ochraceus ATCC 12066; type: functional
[34] = test system: Aspergillus niger; assay: Ratio of bifonazole to compound for Aspergillus niger ATCC 6275; type: functional
[35] = test system: Talaromyces funiculosus; assay: Ratio of bifonazole to compound for Penicillium funiculosum ATCC 36839; type: functional
[36] = test system: Penicillium ochrochloron; assay: Ratio of bifonazole to compound for Penicillium ochrochloron ATCC 9112; type: functional
[37] = test system: Trichoderma viride; assay: Ratio of bifonazole to compound for Trichoderma viride IAM 5061; type: functional
[38] = test system: Candida albicans; assay: Ratio of bifonazole to compound for Candida albicans isolated from human; type: functional
[39] = test system: Aspergillus ochraceus; assay: Ratio of ketoconazole to compound for Aspergillus ochraceus ATCC 12066; type: functional
[40] = test system: Aspergillus fumigatus; assay: Ratio of ketoconazole to compound for Aspergillus fumigatus isolated from human; type: functional
[41] = test system: Penicillium ochrochloron; assay: Ratio of ketoconazole to compound for Penicillium ochrochloron ATCC 9112; type: functional
[42] = test system: Candida albicans; assay: Ratio of ketoconazole to compound for Candida albicans isolated from human; type: functional
[43] = test system: Aspergillus ochraceus; assay: Antifungal activity against Aspergillus ochraceus after 72 hrs by serial dilution technique

- MIC [1]: 94.6 µM (≈ 30 µg/mL)
- MIC [2]: 47.3 µM (≈ 15 µg/mL)
- MIC [3]: 63.1 µM (≈ 20 µg/mL)
- MIC [4]: 94.6 µM (≈ 30 µg/mL)
- MIC [5]: 78.9 µM (≈ 25 µg/mL)
- MIC [6]: 47.3 µM (≈ 15 µg/mL)
- MIC [7]: 63.1 µM (≈ 20 µg/mL)
- MIC [8]: 47.3 µM (≈ 15 µg/mL)
- MIC [17]: 63.1 µM (≈ 20 µg/mL)
- MIC [18]: 63.1 µM (≈ 20 µg/mL)
- MIC [19]: 63.1 µM (≈ 20 µg/mL)
- MIC [20]: 31.5 µM (≈ 10 µg/mL)
- MIC [21]: 63.1 µM (≈ 20 µg/mL)
- MIC [22]: 47.3 µM (≈ 15 µg/mL)
- MIC [23]: 31.5 µM (≈ 10 µg/mL)
- MIC [43]: 63.1 µM (≈ 20 µg/mL)
Compound: CCNc1nc(C)c(C(=O)/C=C/c2cccc([N+](=O)[O-])c2)s1
- MBC [9]: 94.6 µM (≈ 30 µg/mL)
- MBC [10]: 63.1 µM (≈ 20 µg/mL)
- MBC [11]: 94.6 µM (≈ 30 µg/mL)
- MBC [12]: 94.6 µM (≈ 30 µg/mL)
- MBC [13]: 78.9 µM (≈ 25 µg/mL)
- MBC [14]: 63.1 µM (≈ 20 µg/mL)
- MBC [15]: 78.9 µM (≈ 25 µg/mL)
- MBC [16]: 63.1 µM (≈ 20 µg/mL)
- MFC [24]: 78.8 µM (≈ 25 µg/mL)
- MFC [25]: 78.8 µM (≈ 25 µg/mL)
- MFC [26]: 78.8 µM (≈ 25 µg/mL)
- MFC [27]: 78.8 µM (≈ 25 µg/mL)
- MFC [28]: 63.1 µM (≈ 20 µg/mL)
- MFC [29]: 78.8 µM (≈ 25 µg/mL)
- MFC [30]: 63.1 µM (≈ 20 µg/mL)
- MFC [31]: 63.1 µM (≈ 20 µg/mL)
- Ratio [32]: 10
- Ratio [33]: 10
- Ratio [34]: 10
- Ratio [35]: 10
- Ratio [36]: 10
- Ratio [37]: 10
- Ratio [38]: 10
- Ratio [39]: 10
- Ratio [40]: 10
- Ratio [41]: 10
- Ratio [42]: 10
